PvdQ inh: blocks Pseudomonas aeruginosa PvdQ acylase activity; purified PvdQ acylase, fluorescence plate reader; inhibition, % at 10 µM; actives 0.063% (n = 340,000); in the data active = inhibition above about 30%, passing the limit was not always enough;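 also: 0% = vehicle neutral wells and 100% = reference inhibitor wells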
N-glyco inh: blocks N-linked glycosylation in D54 reporter cells. D54 ERlucT glycosylation luciferase reporter, 24 h; percent of 100 nM tunicamycin response. reporter increase, % at 12.5 µM. actives 0.23% (n = 360,000). AID 588692;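 active = mean luciferase reporter signal, scaled so untreated is 0 and the glycosylation-blocking control 100, at or above a set limit in every replicate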;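 also: luciferase carries N-glycosylation sites so blocking glycosylation raises the light; 0% = median of neutral control wells and 100% = median of 100 nM tunicamycin wells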
HSF1 activator: increases HSF-1 driven luciferase reporter signal; NIH3T3-HGL HSF-1 luciferase reporter, MG132, 8 h; 100% = twice DMSO control signal; activation, % at 9 µM; actives 1.7% (n = 300,000); AID 504408;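 active = mean replicate activation of at least 50% with a set share of replicates each reaching 50%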;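 also: 0% = median of the neutral control wells and 100% = twice that signal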
T cruzi inh: T. cruzi replication inhibition | T. cruzi beta-gal in NIH3T3, luminescence, 90 h | inhibition, % (no concentration beside the values) | actives 1.4% (n = 300,000);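 active = mean inhibition across valid replicates above about 55%, limit read from the data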;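 also: signal also drops with host cell toxicity which is not excluded here; 0% = plate median of DMSO wells and 100% = zero luminescence signal; higher percent means less beta-gal luminescence so fewer parasites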
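Assay system: NIH/3T3 host cells with β-galactosidase reporter T. cruzi; input: 5,000 host fibroblasts per well; compound: single 50 nL compound addition per well in DMSO; timing: ≥90 h infection period, 3 h prior cell attachment; measured by: GalScreen β-gal luminescence, detergent lysis, 60 min; evaluation: percent inhibition of parasite-derived β-gal signal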
PfHsp90 set2: inhibits growth of yeast expressing Plasmodium falciparum Hsp90. S. cerevisiae expressing PfHsp90, BacTiter-Glo ATP, 48 h; yeast lacking PDR1 and PDR3 efflux regulators. inhibition, % at 9.4 µM. actives 0.32% (n = 310,000);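 active = every replicate shows inhibition above about 80%, whatever the replicate mean, limit read from the data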;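 also: 0% = DMSO neutral controls and 100% = 20 µM radicicol positive controls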
CaV13 FRET inh: Disruptors of the CACNA1D IQ motif to Ca2+-dependent inactivation inhibitor domain association, primary screening, Förster resonance energy transfer in intact living …; HEK cells, CFP/YFP FRET ICDI-IQ, plate reader, 10 min; percent FRET-ratio fall versus neutral wells; inhibition, % at 12.3 µM; actives 0.098% (n = 340,000); AID 743397;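 active = mean replicate inhibition of at least 30% and at least 1% of replicates passing that level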;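 also: 0% = median of the neutral control wells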
The depositor's hits bear a star; ! = a repeat was not active. An excerpt weighted towards active compounds, which were near 3% of everything screened.

Results for COC(=O)c1cc2c(c3c4cc(F)ccc4n(S(=O)(=O)c4cccc(C)c4)c13)C(=O)N(C)C2 ?
CaV13 FRET inh: -9

Results for CC(=O)Nc1ccc(CN2CCCC(CCC(=O)NCc3ccccc3F)C2)cc1 (centres undefined) ?
PvdQ inh: -9; N-glyco inh: 0; HSF1 activator: 2; T cruzi inh: 23; PfHsp90 set2: 2; CaV13 FRET inh: -5

What do the screens show for `C=CC[n+]1c(-c2ccc(C)cc2)csc1Nc1c(C)n(C)n(-c2ccccc2)c1=O`?
PvdQ inh: -14; N-glyco inh: 0; HSF1 activator: 19; T cruzi inh: 65*; PfHsp90 set2: -2; CaV13 FRET inh: -4

What do the screens show for `COc1ccc(-c2ccc3c(c2)S(=O)(=O)c2cccc(C(=O)NCc4ccccc4Cl)c2C3=O)cc1OC`?
PvdQ inh: -11; N-glyco inh: -6; CaV13 FRET inh: -8

Results for Cc1ccc(C(=O)Oc2oc(-c3ccco3)nc2C=Nc2ccc(Cl)cc2)cc1 ?
PvdQ inh: -3; N-glyco inh: -7; HSF1 activator: 86*; T cruzi inh: -13; PfHsp90 set2: 13; CaV13 FRET inh: 0

How did Nc1ncnc2c1ncn2[C@@H]1O[C@H](C(=O)N2CCC[C@@H]2C(=O)OCc2ccccc2)[C@@H](O)[C@H]1O do in these assays?
N-glyco inh: 0; CaV13 FRET inh: -6

What do the screens show for `COc1ccc(NC(=O)N2CCc3ccccc32)cc1`?
PvdQ inh: -6; N-glyco inh: -12; HSF1 activator: 65*; T cruzi inh: -8; PfHsp90 set2: 5

Results for O=C(COc1ccc(Br)cc1)NCc1cn2ccccc2n1 ?
PvdQ inh: -12; N-glyco inh: 0; HSF1 activator: 14; T cruzi inh: -6; PfHsp90 set2: -14; CaV13 FRET inh: -7

What do the screens show for `CC(=O)C1=C(O)C(=O)N(c2nccs2)C1c1ccccc1` (centres undefined)?
PvdQ inh: -2; N-glyco inh: -1; HSF1 activator: 60*; T cruzi inh: -13; PfHsp90 set2: 26; CaV13 FRET inh: -3

How did O=C(Nc1nc2ccccc2[nH]1)c1ccccc1F do in these assays?
PvdQ inh: -12; N-glyco inh: -20; HSF1 activator: -73; T cruzi inh: -14; PfHsp90 set2: 75; CaV13 FRET inh: -8

How did CC(C)C[C@@H](NC(=O)OC(C)(C)C)C(=O)N1O[C@]23C=C[C@]14C[C@@H](O)CC[C@]4(C)C2CC[C@]1(C)[C@@H]([C@H](C)/C=C/[C@H](C)C(C)C)CC[C@H]13 (some centres undefined) do in these assays?
CaV13 FRET inh: -11

Results for NC(=NCCCCCCN=C(N)/N=C(\N)Nc1ccc(Cl)cc1)/N=C(\N)Nc1ccc(Cl)cc1 ?
PvdQ inh: -8; N-glyco inh: -10; HSF1 activator: 11; T cruzi inh: 56*!; PfHsp90 set2: 51; CaV13 FRET inh: -5

What do the screens show for `CC(=O)c1ccc(N2CCC(c3cc(-c4ccc(Cl)cc4)n[nH]3)CC2)c([N+](=O)[O-])c1`?
PvdQ inh: -5; N-glyco inh: -4; HSF1 activator: 13; T cruzi inh: 74*; PfHsp90 set2: -62

What do the screens show for `CC(C)NC(=S)N/N=C/c1ccccc1[N+](=O)[O-]`?
PvdQ inh: -1; N-glyco inh: 2; HSF1 activator: 23; T cruzi inh: -1; PfHsp90 set2: 6; CaV13 FRET inh: -2

How did CCC(=O)N1CCN(c2ccc(NC(=O)COc3ccc(CC)cc3)cc2)CC1 do in these assays?
PvdQ inh: -4; N-glyco inh: 0; HSF1 activator: 67*; T cruzi inh: -6; PfHsp90 set2: -47; CaV13 FRET inh: -7

How did CCCN1C(=O)c2[nH]nc(-c3ccccc3)c2C1c1ccc(Br)cc1 (centres undefined) do in these assays?
CaV13 FRET inh: -4

Results for COc1ccc(-c2csc3ncnc(N4CCN(S(=O)(=O)c5cccc(C(F)(F)F)c5)CC4)c23)cc1 ?
PvdQ inh: -11; N-glyco inh: -7; HSF1 activator: -29; T cruzi inh: 52; PfHsp90 set2: 0; CaV13 FRET inh: -1

How did COc1cc(-c2nc(C(=O)NC3CCN(Cc4ccccc4)CC3)cc3c2[nH]c2ccccc23)cc(OC)c1OC do in these assays?
PvdQ inh: -2; N-glyco inh: -8; HSF1 activator: -8; T cruzi inh: 77*; PfHsp90 set2: -14

Results for O=[N+]([O-])c1ccc(Sc2nc3ccccc3o2)c([N+](=O)[O-])c1 ?
PvdQ inh: -9; N-glyco inh: 17; HSF1 activator: 230*; T cruzi inh: 55*; CaV13 FRET inh: -8

How did Cn1c(SCC(=O)c2ccc(F)cc2)ncc(C(=O)Nc2ccccc2)c1=O do in these assays?
PvdQ inh: -3; N-glyco inh: 36*; HSF1 activator: 41; T cruzi inh: -3; PfHsp90 set2: -1

What do the screens show for `O=C(/C=C/c1ccco1)Nc1cccc(NC(=O)/C=C/c2ccco2)n1`?
PvdQ inh: -5; N-glyco inh: 3; HSF1 activator: 81*; T cruzi inh: -78; PfHsp90 set2: -8; CaV13 FRET inh: -2

Results for NS(=O)(=O)c1ccc(CCNC(=O)c2ccc([N+](=O)[O-])s2)cc1 ?
PvdQ inh: -4; N-glyco inh: -7; HSF1 activator: 94*; T cruzi inh: 45; PfHsp90 set2: -11; CaV13 FRET inh: -3

What do the screens show for `Cc1ccc(SCc2ccc(C(=O)N3CCCC3)cc2)cc1`?
PvdQ inh: -5; N-glyco inh: -1; HSF1 activator: 58*; T cruzi inh: 2; PfHsp90 set2: 9; CaV13 FRET inh: 1

How did CCNC(=O)C1CCCN(C(=O)c2cc(F)cc(F)c2)CC1 (centres undefined) do in these assays?
N-glyco inh: 3; CaV13 FRET inh: -9

Results for Cc1ccc2ccc[n+](Cc3ccccc3)c2c1 ?
PvdQ inh: -16; N-glyco inh: -2; HSF1 activator: -15; T cruzi inh: -12; PfHsp90 set2: -13; CaV13 FRET inh: -12

How did O=c1c2ccc([N+](=O)[O-])cc2ncn1CCOc1ccccc1 do in these assays?
PvdQ inh: -10; N-glyco inh: 2; HSF1 activator: 45; T cruzi inh: 66*; CaV13 FRET inh: -7

Results for Cc1ccc(SCCCCN2CCOCC2)cc1 ?
PvdQ inh: -16; N-glyco inh: -1; HSF1 activator: 141*; T cruzi inh: -2; PfHsp90 set2: -3; CaV13 FRET inh: -5

Results for COc1ccc(C(=O)CC(Nc2ccc([N+](=O)[O-])cc2)c2ccc(Cl)cc2)cc1 (centres undefined) ?
PvdQ inh: 9; N-glyco inh: -3; HSF1 activator: 12; T cruzi inh: 64*; PfHsp90 set2: -6; CaV13 FRET inh: -5

What do the screens show for `C(=N\Nc1nc2ccccc2[nH]1)/c1ccccc1`?
PvdQ inh: -1; N-glyco inh: -3; HSF1 activator: 199*; T cruzi inh: -4; PfHsp90 set2: 13; CaV13 FRET inh: -3

Compound activity (PubChem)
